Data taken from ChEMBL document CHEMBL1123760, “Synthesis and oral antifungal activity of novel azolylpropanolones and related compounds” (1987).
≈ marks a conversion by molar mass, not a printed value.

Legend:
Format in all cases: functional
Aspergillus fumigatus = assay: In vitro antifungal activity against Aspergillus fumigatus
How it was run: (§1)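 Broth microdilution MIC in Sabouraud's glucose broth; final inocula 1 × 10^5 cells/mL (yeast) or 1 × 10^5 conidia/mL (mold and dermatophyte).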

Candida albicans [1] = assay: In vitro antifungal activity against Candida albicans; how it was run: as §1
Trichophyton benhamiae = assay: In vitro antifungal activity against Trichophyton asteroides; how it was run: as §1
Candida albicans [2] = assay: Minimum effective concentration for inhibition of pseudomycelium formation in Candida albicans; conditions: for minimal effective concentration: Candida albicans, read-out: MEC
How it was run: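 C. albicans KE-2 (clinical isolate) at a final 1 × 10^6 yeast cells/mL in EMEM with 20% calf serum; compounds diluted by the same microtiter system as for MICs. After incubation, wells were Giemsa-stained (5% in phosphate buffer) and read by microscope. MEC is the lowest concentration preventing typical pseudomycelium formation.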

[3] = Aspergillus fumigatus, read-out: MIC
[4] = Candida albicans, read-out: MIC
[5] = Trichophyton benhamiae, read-out: MIC

## CCC[C@H]1OC(=O)O[C@]1(Cn1cncn1)c1ccc(Cl)cc1
Aspergillus fumigatus; [3]
  MIC: > 100 µg/mL
Candida albicans [1]; [4]
  MIC: > 100 µg/mL
Trichophyton benhamiae; [5]
  MIC: 1.6 µg/mL (≈ 4.97 µM)
Candida albicans [2]
  minimal effective concentration: 0.31 µg/mL

## O=C1O[C@H](c2ccc(Cl)cc2)[C@](Cn2cncn2)(c2ccc(Cl)cc2Cl)O1
Trichophyton benhamiae
  MIC: 0.1 µg/mL (≈ 0.235 µM)
Candida albicans [2]
  MEC: 0.08 µg/mL

## O=C1O[C@H](c2ccc(Cl)cc2Cl)[C@@](Cn2cncn2)(c2ccccc2)O1
Aspergillus fumigatus; [3]
  MIC: > 100 µg/mL
Candida albicans [1]; [4]
  MIC: > 100 µg/mL
Trichophyton benhamiae; [5]
  MIC: 0.4 µg/mL (≈ 1.03 µM)
Candida albicans [2]
  minimal effective concentration: 1.25 µg/mL

## OC(Cc1ccc(Cl)cc1)(c1ccc(F)cc1)C(O)(Cn1cncn1)c1ccc(Cl)cc1 (centres undefined)
Aspergillus fumigatus; [3]
  MIC: > 100 µg/mL
Candida albicans [1]; [4]
  MIC: > 100 µg/mL
Trichophyton benhamiae; [5]
  MIC: > 100 µg/mL
Candida albicans [2]
  minimal effective concentration: 20 µg/mL

## CC(C)(O)C(O)(Cn1cncn1)c1ccccc1 (centres undefined)
Aspergillus fumigatus; [3]
  MIC: > 100 µg/mL
Candida albicans [1]; [4]
  MIC: > 100 µg/mL
Trichophyton benhamiae; [5]
  MIC: 6.3 µg/mL (≈ 25.5 µM)
Candida albicans [2]
  minimal effective concentration: > 20 µg/mL

## O=C1O[C@H](c2ccc(F)cc2)[C@@](Cn2cncn2)(c2ccc(F)cc2)O1
Aspergillus fumigatus; [3]
  MIC: > 100 µg/mL
Candida albicans [1]; [4]
  MIC: > 100 µg/mL
Trichophyton benhamiae; [5]
  MIC: 3.1 µg/mL (≈ 8.68 µM)
Candida albicans [2]
  minimal effective concentration: 2.5 µg/mL

## CCCC(O)(Cn1cncn1)C(=O)c1ccc(Cl)cc1 (centres undefined)
Aspergillus fumigatus; [3]
  MIC: 50 µg/mL (≈ 170 µM)
Candida albicans [1]; [4]
  MIC: > 100 µg/mL
Trichophyton benhamiae; [5]
  MIC: 0.8 µg/mL (≈ 2.72 µM)
Candida albicans [2]
  minimal effective concentration: 0.31 µg/mL

## CC(O)(c1ccc(F)cc1)C(O)(Cn1ccnc1)c1ccccc1Cl (centres undefined)
Aspergillus fumigatus; [3]
  MIC: 100 µg/mL (≈ 277 µM)
Candida albicans [1]; [4]
  MIC: > 100 µg/mL
Trichophyton benhamiae; [5]
  MIC: 0.1 µg/mL (≈ 0.277 µM)
Candida albicans [2]
  minimal effective concentration: 1.25 µg/mL

## Cc1ccc(C(=O)C(O)(Cn2cncn2)c2ccc(C)cc2)cc1 (centres undefined)
Aspergillus fumigatus; [3]
  MIC: > 100 µg/mL
Candida albicans [1]; [4]
  MIC: > 100 µg/mL
Trichophyton benhamiae; [5]
  MIC: 1.56 µg/mL (≈ 4.85 µM)
Candida albicans [2]
  minimal effective concentration: 20 µg/mL

## O=C(c1ccccc1Cl)C(O)(Cn1cncn1)c1ccccc1 (centres undefined)
Aspergillus fumigatus; [3]
  MIC: > 100 µg/mL
Candida albicans [1]; [4]
  MIC: > 100 µg/mL
Trichophyton benhamiae; [5]
  MIC: 1.6 µg/mL (≈ 4.88 µM)
Candida albicans [2]
  minimal effective concentration: > 20 µg/mL

## CC(C)C(=O)C(O)(Cn1cncn1)c1ccc(Cl)cc1 (stereo in doubt; 13)
Aspergillus fumigatus
  MIC: 12.5 µg/mL (≈ 42.6 µM)
Candida albicans [1]
  MIC: >100 µg/mL
Candida albicans [2]
  MEC: 0.08 µg/mL

## OC(c1ccc(Cl)cc1)C(O)(Cn1cncn1)c1ccc(Cl)cc1 (stereo in doubt; 88)
Candida albicans [1]
  MIC: 50 µg/mL (≈ 137 µM)
Trichophyton benhamiae
  MIC: 0.39 µg/mL (≈ 1.07 µM)
Candida albicans [2]
  MEC: 1.25 µg/mL

## CC(C)C(O)C(O)(Cn1cncn1)c1ccc(Cl)cc1 (stereo in doubt; 101)
Trichophyton benhamiae
  MIC: 6.3 µg/mL (≈ 21.3 µM)
Candida albicans [2]
  MEC: 0.63 µg/mL

## OC(c1ccc(F)cc1)C(O)(Cn1cncn1)c1ccc(Cl)cc1 (stereo in doubt; 104)
Candida albicans [1]
  MIC: 50 µg/mL (≈ 144 µM)
Trichophyton benhamiae
  MIC: 6.3 µg/mL (≈ 18.1 µM)
Candida albicans [2]
  MEC: 2.5 µg/mL

## CCCC(O)C(O)(Cn1cncn1)c1ccc(Cl)cc1 (stereo in doubt; 106)
Trichophyton benhamiae
  MIC: 1.6 µg/mL (≈ 5.41 µM)
Candida albicans [2]
  MEC: 0.16 µg/mL

## O=C1O[C@H](c2ccc(Cl)cc2)[C@@](Cn2cncn2)(c2ccc(Cl)cc2Cl)O1 (stereo in doubt; 129)
Trichophyton benhamiae
  MIC: 0.2 µg/mL (≈ 0.471 µM)
Candida albicans [2]
  MEC: 0.04 µg/mL

## OC(Cn1cncn1)(c1ccc(F)cc1)C(O)(c1ccccc1)c1ccc(F)cc1 (stereo in doubt; 164)
Trichophyton benhamiae
  MIC: >100 µg/mL

## CC(C)C(C)(O)C(O)(Cn1cncn1)c1ccc(Cl)cc1Cl (stereo in doubt; 168)
Aspergillus fumigatus
  MIC: 25 µg/mL (≈ 72.6 µM)
Trichophyton benhamiae
  MIC: 0.1 µg/mL (≈ 0.29 µM)
Candida albicans [2]
  MEC: 0.04 µg/mL

## CCC(O)(c1ccc(F)cc1)C(O)(Cn1cncn1)c1ccc(Cl)cc1 (stereo in doubt; 170)
Aspergillus fumigatus
  MIC: 25 µg/mL (≈ 66.5 µM)
Trichophyton benhamiae
  MIC: 0.1 µg/mL (≈ 0.266 µM)
Candida albicans [2]
  MEC: 0.04 µg/mL

## CC(O)(c1ccc(F)cc1)C(O)(Cn1cncn1)c1ccccc1Cl (stereo in doubt; 181)
Aspergillus fumigatus
  MIC: 6.3 µg/mL (≈ 17.4 µM)
Trichophyton benhamiae
  MIC: 0.1 µg/mL (≈ 0.276 µM)
Candida albicans [2]
  MEC: 1.25 µg/mL

## CCCCC(O)(c1ccc(F)cc1)C(O)(Cn1cncn1)c1ccccc1Cl (stereo in doubt; 188)
Aspergillus fumigatus
  MIC: >100 µg/mL
Trichophyton benhamiae
  MIC: 0.2 µg/mL (≈ 0.495 µM)
Candida albicans [2]
  MEC: 2.5 µg/mL

## CCCCC(O)(Cn1cncn1)C(C)(O)c1ccc(Cl)cc1 (stereo in doubt; 190)
Aspergillus fumigatus
  MIC: 50 µg/mL (≈ 154 µM)
Trichophyton benhamiae
  MIC: 0.8 µg/mL (≈ 2.47 µM)
Candida albicans [2]
  MEC: 2.5 µg/mL
